Assay results collected from several papers.
Protocols differ between the studies behind these lines.
Target: Mitogen-activated protein kinase 8 (MAPK8, Homo sapiens, UniProt P45983)

| SMILES | test | conditions | endpoint | value |
| --- | --- | --- | --- | --- |
| Cn1cc(-c2cccc(N3CCc4c(sc5c4CC(C)(C)C5)C3=O)c2CO)cc(Nc2ccncn2)c1=O | enzyme activity, inhibitor | 1 µM | inhibition | 1% |
| N#CC1(c2ccccn2)CCN(Cc2cc(C(=O)O)c(=O)n3ccccc23)CC1 | cell-free assay, competition with immobilised ligand | 1 µM | remaining binding | 85% |
| COc1ncccc1-c1cnn2ccc(N3CCN(C(=O)OC(C)C)CC3)nc12 | binding, competition with immobilised ligand | 1 µM | remaining binding | 100% |
| Nc1ncc(-c2nc(N3CCOCC3)nc(N3CCOCC3)n2)c(C(F)F)n1 | binding, competition with immobilised ligand | 10 µM | remaining binding | 86% |
| C#Cc1n[nH]c2c(-c3cn(C(C)c4ccccn4)c(=O)[nH]c3=O)cc(F)cc12 (centres unmarked) | enzyme activity, inhibitor | 1 µM | inhibition | -4.2% |
| O=c1[nH]c2ccccc2n1C1CCN(Cc2ccc(-c3[nH]c4cc5ncnc5cc4nc3-c3ccccc3)cc2)CC1 | cell-free assay | 0.5 µM | remaining signal | 89.6% |
| C#Cc1n[nH]c2c(-c3cn([C@@H](C)c4ccccc4)c(=O)[nH]c3=O)cc(F)cc12 | enzyme activity, inhibitor | 0.1 µM | inhibition | 1.5% |
| Cn1cncc1[C@](O)(COc1ccc(C#N)cc1-c1ccc(OC(F)(F)F)cc1)c1ccc(C#N)cc1 | cell-free assay, competition with immobilised ligand | 1 µM | remaining binding | 100% |
| Cc1nn(C)cc1-c1nc2c(N3CCN(Cc4ccc(Cl)cc4)CC3)c(Cl)cnc2[nH]1 | binding, competition with immobilised ligand | 1 µM | remaining binding | 93% |
| Cn1cc(-c2cc(F)cc(N3CCn4c(cc5c4CCCC5)C3=O)c2CO)cc(Nc2ccc(N3CCN(C4COC4)CC3)cn2)c1=O | enzyme activity, inhibitor | 0.1 µM | inhibition | -1% |
| CC(C)(C)c1cc(C=C(C#N)C#N)cc(Br)c1O | enzyme activity, inhibitor | 0.5 µM | remaining activity | 90.4% |
